Structures are written as SMILES. pEC50, pIC50: −log10 of the molar value. Activity calls are given as the source filed them. The calls are words filed in the database; no cut-off is given here.

Here are results for 15 compounds from ChEMBL document CHEMBL1166007, “Anti-AIDS agents 82: synthesis of seco-(3'R,4'R)-3',4'-di-O-(S)-camphanoyl-(+)-cis-khellactone (DCK) derivatives as novel anti-HIV agents” (Bioorg Med Chem, 2010).

For one data set, the system named is MT4. As to the kind of experiment: Cytotoxicity against human MT4 cells after 4 days by XTT assay. The class given is cell-based. The settings on record: MT4, 96 h. For orientation: Tetrazolium dyes change colour on reduction, which living cells bring about.
The test system of data set [1] is Human immunodeficiency virus 1. Kind of data set: Antiviral activity against HIV1 NL4-3 infected in human MT4 cells assessed as inhibition of viral p24 antigen production after 4 days by ELISA. The class given is functional, organism-based. The settings on record: Human immunodeficiency virus 1, NL4-3, MT4, 96 h. Summed up:
(§1)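 HIV-1 NL4-3 or RTMDR (multi-RT inhibitor-resistant) virus infected MT-4 cells at MOI 0.001 in 96-well culture. On day 4 post-infection, culture supernatants were collected and p24 was measured by ELISA. TI = IC50/EC50. Values are averages of at least three separate experiments. Top tested concentration 20 μM.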
A general note: In an ELISA, binding on a coated surface is turned into a signal by an enzyme label.

Data set [2] can be described thus: Therapeutic index, ratio of IC50 for human MT4 cells to EC50 for HIV1 NL4-3 infected in human MT4 cells. To be noted: read-out: Ratio IC50/EC50. The class given is cell-based. Summed up: as §1
Another data set relates to MT2. Kind of data set: Cytotoxicity against human MT2 cells after 6 days by XTT assay. The class given is cell-based. The settings on record: MT2, 144 h.
Data set [3] can be described thus: Therapeutic index, ratio of IC50 for human MT2 cells to EC50 for HIV1 3B infected in human MT2 cells. The class given is cell-based. To be noted: read-out: Ratio IC50/EC50.
In data set [4] the test system is Human immunodeficiency virus 1. As to the kind of experiment: Antiviral activity against HIV1 3B infected in human MT2 cells assessed as inhibition of viral p24 antigen production after 6 days by ELISA. The settings on record: Human immunodeficiency virus 1, 3B, MT2, 144 h. The class given is functional, organism-based. Summed up: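 Human T-cell MT-2 line kept with L-glutamine at 37 °C and 5% CO2. Compounds were dissolved in DMSO and screened at final 100, 20, 4 and 0.8 μg/mL, with a highest tested concentration of 20 μM. Medium was changed on days 1 and 4. Supernatant p24 was measured by antigen capture on day 6.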

The test system of data set [5] is Human immunodeficiency virus. As to the kind of experiment: Antiviral activity against multi-RT inhibitor-resistant HIV infected in human MT4 cells assessed as inhibition of viral p24 antigen production after 4 days by ELISA. The settings on record: Human immunodeficiency virus 1, MT4, 96 h. The class given is functional, organism-based. The method in brief:
as §1

Data set [6] is described as follows: Therapeutic index, ratio of IC50 for human MT4 cells to EC50 for multi-RT inhibitor-resistant HIV infected in human MT4 cells. The class given is cell-based. To be noted: read-out: Ratio IC50/EC50. The method in brief:
as §1

The subject of data set [7] is Human immunodeficiency virus 1. As to the kind of experiment: Antiviral activity against HIV1 3B infected in […] assessed as inhibition of viral p24 antigen production at 20 uM after 6 days by ELISA. The class given is functional, organism-based. Summed up: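 Human T-cell MT-2 line kept with L-glutamine at 37 °C and 5% CO2. Compounds were dissolved in DMSO and screened at final 100, 20, 4 and 0.8 μg/mL, with a highest tested concentration of 20 μM. Wells received […] at 3 × 10^5 cells/mL plus HIV-1 IIIB inoculum of 125 TCID50. Medium was changed on days 1 and 4. Supernatant p24 was measured by antigen capture on day 6.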

The term pIC50 denotes the negative decadic logarithm of the IC50, by convention in mol/L. A high value points to a small IC50. One may read the pEC50 as −log10 of the EC50, conventionally taken in molar units. In the data set with MT4, `COC(=O)COc1ccc2c(C)cc(=O)oc2c1COC(=O)[C@@]12CC[C@@](C)(C(=O)O1)C2(C)C` had a negative logarithm of the IC50 (pIC50) of 4.26. Besides, the pEC50 in data set [1] was under 4.35. Further, the selectivity ratio in data set [2] stood at 1.22.

With `Cc1cc(=O)oc2c3c(ccc12)OC(C)(C)[C@H](OC(=O)[C@@]12CC[C@@](C)(C(=O)O1)C2(C)C)[C@@H]3OC(=O)[C@@]12CC[C@@](C)(C(=O)O1)C2(C)C`, the pIC50 in the data set on MT2 is 4.41. Moreover, in data set [3], the selectivity ratio is 301. The pEC50 in data set [4] was 6.90.

In the data set with MT4, `CCc1cc(=O)c2ccc3c(c2o1)[C@@H](OC(=O)[C@@]12CC[C@@](C)(C(=O)O1)C2(C)C)[C@@H](OC(=O)[C@@]12CC[C@@](C)(C(=O)O1)C2(C)C)C(C)(C)O3` showed a pIC50 of 5.03. Besides, the negative logarithm of the EC50 (pEC50) in data set [5] was 6.88; in data set [1], 7.10. Further, in [6], the selectivity ratio came out at 69.9.

For `CCOc1c(C(C)=O)ccc2c1[C@@H](OC(=O)[C@@]13CC[C@@](C)(C(=O)O1)C3(C)C)[C@@H](OC(=O)[C@@]13CC[C@@](C)(C(=O)O1)C3(C)C)C(C)(C)O2`, in the data set on MT2, the negative-log IC50 (pIC50) was 4.40. Also, the selectivity ratio in data set [3] was determined as 208. The negative logarithm of the EC50 (pEC50) in data set [4] was 6.72.

Turning to `Cc1cc(=O)oc2c([C@H](C)OC(=O)[C@@]34CC[C@@](C)(C(=O)O3)C4(C)C)c(OC(C)C)ccc12`, the pIC50 is 4.25 in the data set on MT2 and 4.70 in the data set on MT4. Besides, the figures for the negative logarithm of the EC50 (pEC50) in [5] and in [1] were 4.70 and under 4.70, respectively. For the same compound, the inhibition result in [7] is “inactive”.

Turning to `Cc1cc(=O)oc2c([C@H](COC(=O)[C@@]34CC[C@@](C)(C(=O)O3)C4(C)C)OC(=O)[C@@]34CC[C@@](C)(C(=O)O3)C4(C)C)c(OC(C)C)ccc12`, the pIC50 in the data set on MT2 was 4.41; in the data set with MT4 it was 4.70. Besides, the pEC50 in data set [5] was 4.70; in [1], under 4.70. For the same compound, in data set [7], the inhibition entry was “inactive”.

`COc1ccc2c(C)cc(=O)oc2c1COC(=O)[C@@]12CC[C@@](C)(C(=O)O1)C2(C)C` had a negative logarithm of the IC50 (pIC50) in the data set with MT4 of 4.20. In addition, the negative logarithm of the EC50 (pEC50) in data set [1] was under 4.44. Moreover, the selectivity ratio in [2] was 1.71.

For the compound `CC(=O)c1ccc2c(c1C)[C@@H](OC(=O)[C@@]13CC[C@@](C)(C(=O)O1)C3(C)C)[C@@H](OC(=O)[C@@]13CC[C@@](C)(C(=O)O1)C3(C)C)C(C)(C)O2`, the pIC50 with MT2 is 4.40. Moreover, the inhibition entry in data set [7] is “inactive”.

In turn, `CCOc1ccc2c(C)cc(=O)oc2c1COC(=O)[C@@]12CC[C@@](C)(C(=O)O1)C2(C)C` gave a pIC50 with MT4 of 4.22. Further, the pEC50 in data set [1] is under 4.49. In addition, the selectivity ratio in [2] was 1.87.

Turning to `Cc1cc(=O)oc2cc(OC(C)(C)[C@@H](COC(=O)[C@@]34CC[C@@](C)(C(=O)O3)C4(C)C)OC(=O)[C@@]34CC[C@@](C)(C(=O)O3)C4(C)C)ccc12`, the negative logarithm of the IC50 (pIC50) in the data set with MT2 was 4.41; with MT4, 4.70. In addition, the pEC50 was 4.70 in [5] and under 4.70 in data set [1]. The inhibition entry in data set [7] is “inactive”.

Turning to `Cc1cn([C@H]2CC(N=[N+]=[N-])[C@@H](CO)O2)c(=O)[nH]c1=O` (single isomer, unassigned) [ZIDOVUDINE], in data set [4], the pEC50 was 7.36.

With `Cc1cc(=O)oc2c(CSC(=O)[C@@]34CC[C@@](C)(C(=O)O3)C4(C)C)c(OC(C)C)ccc12`, in the data set on MT4, the pIC50 was 4.25. Moreover, the negative logarithm of the EC50 (pEC50) in data set [1] was 5.33. Also, the selectivity ratio in data set [2] was 12.

With `Cc1cc(=O)oc2c(CNC(=O)[C@@]34CC[C@@](C)(C(=O)O3)C4(C)C)c(OC(C)C)ccc12`, the negative logarithm of the IC50 (pIC50) with MT4 is 4.60. For the same compound, in [1], the pEC50 is under 4.60. The selectivity ratio in data set [2] is 1.

For the compound `COc1ccc(N(Cc2c(OC(C)C)ccc3c(C)cc(=O)oc23)C(=O)[C@@]23CC[C@@](C)(C(=O)O2)C3(C)C)cc1`, the negative logarithm of the IC50 (pIC50) in the data set on MT4 was 4.46. For the same compound, the negative-log EC50 (pEC50) in data set [1] is 5.33. Further, in data set [2], the selectivity ratio was 15.

In the data set on MT4, `Cc1cc(=O)oc2c(CN(C)C(=O)[C@@]34CC[C@@](C)(C(=O)O3)C4(C)C)c(OC(C)C)ccc12` showed a negative-log IC50 (pIC50) of 4.25. The negative logarithm of the EC50 (pEC50) in [1] is 5.25. Besides, the selectivity ratio in [2] was 8.
